In ChEMBL document CHEMBL1124154, “Polycyclic aryl- and heteroarylpiperazinyl imides as 5-HT1A receptor ligands and potential anxiolytic agents: synthesis and structure-activity relationship studies” (J Med Chem, 1988):

Assays:
[1] = target: D(2) dopamine receptor (Rattus norvegicus) (UniProt P61169); assay: In vitro inhibition of [3H]spiperone binding to dopamine receptor D2 from rat brain limbic tissue at 1 uM; format: tissue-based; details: Limbic system
[2] = species: Rattus norvegicus; assay: Concentration required to produce 50% block in avoidance responding in conditioned avoidance response test in rat; format: functional
In short: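 Trained rats in shelf-jump and/or discrete-trial conditioned avoidance paradigms. Drug given ip or po to at least five rats per dose, with a control session before each drug run. Trials without avoidance (avoidance block) were counted per dose as a percentage of total trials, with control set at 100%. AB50 was taken from a least-squares dose-effect regression line.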

[3] = target: T1, 5-hydroxytryptamine receptor 1A (Rattus norvegicus) (UniProt P19327); assay: In vitro inhibition of [3H]-8-hydroxy-2-(di-n-propylamino)tetralin binding to 5-hydroxytryptamine 1A receptor from rat hippocampal tissue at 1 uM; details: Hippocampus
T1 sequence (whole entry): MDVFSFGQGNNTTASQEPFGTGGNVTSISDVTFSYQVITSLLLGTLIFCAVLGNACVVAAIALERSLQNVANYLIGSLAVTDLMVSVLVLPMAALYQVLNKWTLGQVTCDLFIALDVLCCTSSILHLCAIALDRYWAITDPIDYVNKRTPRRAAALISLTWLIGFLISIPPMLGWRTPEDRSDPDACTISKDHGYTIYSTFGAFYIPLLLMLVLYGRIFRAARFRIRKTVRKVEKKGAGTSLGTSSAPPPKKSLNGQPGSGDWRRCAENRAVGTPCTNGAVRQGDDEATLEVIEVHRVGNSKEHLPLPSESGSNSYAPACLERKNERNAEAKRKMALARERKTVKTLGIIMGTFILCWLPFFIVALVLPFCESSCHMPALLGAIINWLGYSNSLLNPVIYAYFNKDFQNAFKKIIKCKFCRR

[4] = Partition coefficient (logP); format: physicochemical; details: octanol/water
[5] = target: D(2) dopamine receptor (Rattus norvegicus, UniProt P61169); assay: In vitro inhibition of [3H]spiperone binding to Dopamine receptor D2 from rat brain limbic tissue; format: tissue-based, Limbic system
Sequence of D(2) dopamine receptor (P61169 whole entry): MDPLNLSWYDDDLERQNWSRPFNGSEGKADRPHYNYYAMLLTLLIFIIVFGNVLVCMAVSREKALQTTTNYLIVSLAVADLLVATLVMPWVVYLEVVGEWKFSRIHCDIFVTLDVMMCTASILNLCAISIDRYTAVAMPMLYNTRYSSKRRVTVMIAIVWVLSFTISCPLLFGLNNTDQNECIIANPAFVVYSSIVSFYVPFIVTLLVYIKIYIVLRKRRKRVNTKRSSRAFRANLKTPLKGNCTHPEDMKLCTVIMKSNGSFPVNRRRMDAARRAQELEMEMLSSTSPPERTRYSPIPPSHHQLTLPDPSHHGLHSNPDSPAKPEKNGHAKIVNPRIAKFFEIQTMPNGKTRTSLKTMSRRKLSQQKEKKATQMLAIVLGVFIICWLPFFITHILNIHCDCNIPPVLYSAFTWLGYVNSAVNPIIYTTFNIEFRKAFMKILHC
In short: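 Limbic tissue (nucleus accumbens, septum, olfactory tubercle) from Sprague-Dawley rats, washed membranes at 0.2-0.3 mg protein. Incubated with 0.3 nM [3H]spiroperidol and a range of drug concentrations, 10 min at 37 °C, in Tris buffer pH 7.1 with NaCl, KCl, CaCl2, ascorbate and pargyline. Filtered through GF/B and counted by scintillation. Nonspecific binding defined with 1 μM (+)-butaclamol.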

[6] = target: T2, 5-hydroxytryptamine receptor 1A (Rattus norvegicus, UniProt P19327); assay: In vitro inhibition of [3H]-8-hydroxy-2-(di-n-propylamino)tetralin binding to 5-hydroxytryptamine 1A receptor from rat hippocampal tissue.
T2 sequence (P19327 whole entry): T1 sequence (whole entry)

[7] = Ratio of ED50 stereotyped behavior in mice; format: functional

Sequence of D(2) dopamine receptor (Rattus norvegicus) (P61169 whole entry): as above

| SMILES | inhibition [1] [%] | AB50 [2] [mg/kg] | inhibition [3] [%] | logP [4] | Ki [5] [nM] | Ki [6] [nM] | Ratio [7] |
| --- | --- | --- | --- | --- | --- | --- | --- |
| Cl.O=C1C2C3CCCC(CC3)C2C(=O)N1CCCCN1CCN(c2ccc(C(F)(F)F)cn2)CC1 (stereo unspecified) | 33 | >40 | 71 |  |  |  |  |
| Cl.O=C1N(CCCCN2CCN(c3ncccn3)CC2)C(=O)C23C4CCC(C4)C12C1CCC3C1 (stereo unspecified) | 63 | 40 |  |  |  |  |  |
| Cl.O=C1C2C3CCC(C4CC43)C2C(=O)N1CCCCN1CCN(c2ncccn2)CC1 (stereo unspecified) |  | 34 |  | 1.83 |  |  |  |
| O=C1C2C3CS(=O)(=O)CC3C2C(=O)N1CCCCN1CCN(c2cncc(Cl)n2)CC1 (stereo unspecified) | 0 | 40 | 35 |  |  |  |  |
| O=C1C2C3C=CC(C3)C2C(=O)N1CCCCN1CCN(c2ncccn2)CC1 (stereo unspecified) |  | 5 |  | 1.36 | 248 | 42 |  |
| Cl.O=C1C2C3C=CC(C4CCC34)C2C(=O)N1CCCCN1CCN(c2cccc(C(F)(F)F)c2)CC1 (stereo unspecified) | 99 | 40 |  |  |  | 57 |  |
| Cl.O=C1C2C3CCC(C4CC43)C2C(=O)N1CCCCN1CCN(c2cccc(C(F)(F)F)c2)CC1 (stereo unspecified) | 92 | >40 |  |  |  | 20 |  |
| Cl.O=C1C2C3C=CC(C4C=CC43)C2C(=O)N1CCCCN1CCN(c2cccc(C(F)(F)F)c2)CC1 (stereo unspecified) | 96 | 40 |  |  |  | 25 |  |
| O=C1[C@@H]2[C@H]3CC[C@H](C3)[C@@H]2C(=O)N1CCCCN1CCN(c2ncccn2)CC1 [TANDOSPIRONE] |  | 28 |  |  |  | 9 |  |
| Cl.O=C1C2C3CS(=O)(=O)CC3C2C(=O)N1CCCCN1CCN(c2ncccn2)CC1 (stereo unspecified) | 0 | >40 | 44 |  |  |  |  |
| CC(C)=C1C2C=CC1C1C(=O)N(CCCCN3CCN(c4cncc(Cl)n4)CC3)C(=O)C21 (stereo unspecified) |  | 40 |  |  | 968 |  |  |
| O=C1C2C3C=CC(C4CC34)C2C(=O)N1CCCCN1CCN(c2cncc(Cl)n2)CC1 (stereo unspecified) |  | 40 |  |  |  |  |  |
| Cl.O=C1C2C3C=CC(C4C=CC43)C2C(=O)N1CCCCN1CCN(c2cnccn2)CC1 (stereo unspecified) | 13 | 40 | 46 |  |  |  |  |
| Cl.O=C1C2C3C=CC(C4CC34)C2C(=O)N1CCCCN1CCN(c2ncccn2)CC1 (stereo unspecified) |  | 40 |  | 1.73 | 488 | 38 |  |
| O=C1C2C3CCC(C4CC43)C2C(=O)N1CCCCN1CCN(c2nccnc2Cl)CC1 (stereo unspecified) | 75 | 61 |  |  |  | 26 |  |
| O=C1C2C3C=CC(C4C=CC43)C2C(=O)N1CCCCN1CCN(c2cncc(Cl)n2)CC1 (stereo unspecified) | 50 | 40 |  |  |  |  |  |
| Cl.O=C1C2C3C=CC(C4CC34)C2C(=O)N1CCCCN1CCN(c2ccc(C(F)(F)F)cn2)CC1 (stereo unspecified) | 40 | 40 | 55 |  |  |  |  |
| O=C1C2C3C=CC(C4CC34)C2C(=O)N1CCCCC1CCN(c2cncc(Cl)n2)CC1 (stereo unspecified) | 21 | 40 | 8 |  |  |  |  |
| Cl.O=C1C2C3C=CC(CCC3)C2C(=O)N1CCCCN1CCN(c2ncccn2)CC1 (stereo unspecified) | 53 | 40 |  | 1.94 |  |  |  |
| O=C1C2C3C=CC(C3)C2C(=O)N1CCCCN1CCN(c2nccnc2Cl)CC1 (stereo unspecified) | 48 | 40 |  |  |  | 37 |  |
| O=C1C2CCCCC2C(=O)N1CCCCN1CCN(c2ncccn2)CC1 (stereo unspecified) |  | 6 |  |  | 374 |  |  |
| O=C1N(CCCCN2CCN(c3cncc(Cl)n3)CC2)C(=O)C23C4CCC(C4)C12C1CCC3C1 (stereo unspecified) |  | 40 | 23 |  |  |  |  |
| O=C1C2C3C=CC(C4CCC34)C2C(=O)N1CCCCN1CCN(c2cncc(Cl)n2)CC1 (stereo unspecified) |  | 40 |  |  |  | 190 |  |
| O=C1C2C3C=CC(CCCC3)C2C(=O)N1CCCCN1CCN(c2cncc(Cl)n2)CC1 (stereo unspecified) |  | 25 |  |  |  |  |  |
| Cl.O=C1C2C3C=CC(CCC3)C2C(=O)N1CCCCc1ccncc1 (stereo unspecified) | 6 | 40 | 0 |  |  |  |  |

| SMILES | inhibition [1] [%] | AB50 [2] [mg/kg] | inhibition [3] [%] | logP [4] | Ki [5] [nM] | Ki [6] [nM] | Ratio [7] |
| --- | --- | --- | --- | --- | --- | --- | --- |
| O=C1N(CCCCN2CCN(c3cncc(Cl)n3)CC2)C(=O)C23C4C=CC(C4)C12C1C=CC3C1 (stereo unspecified) |  | >40 | 98 |  |  |  |  |
| O=C1C2C3C=CC(C3)C2C(=O)N1CCCCN1CCN(c2ccc(Cl)nn2)CC1 (stereo unspecified) | 19 | 40 |  |  |  |  |  |
| Cl.Cn1nnnc1N1CCN(CCCCN2C(=O)C3C4C=CC(C5CCC45)C3C2=O)CC1 (stereo unspecified) | 39 | 40 | 47 |  |  |  |  |
| O=C1C2C3C=CC(C4CC34)C2C(=O)N1CCCCN1CCN(c2ccc(Cl)nn2)CC1 (stereo unspecified) |  | 40 |  |  | 2330 |  |  |
| O=C1C2C3C=CC(C4CCC34)C2C(=O)N1CCCCN1CCN(c2ccc(Cl)nn2)CC1 (stereo unspecified) |  | >40 |  |  | 1920 |  |  |
| Cl.O=C1C2C3CCCC(CC3)C2C(=O)N1CCCCN1CCN(c2ncccn2)CC1 (stereo unspecified) | 74 | 40 |  |  |  | 5 |  |
| Cl.O=C1C2C3C=CC(C4CC34)C2C(=O)N1CCCCN1CCN(c2cccc(C(F)(F)F)c2)CC1 (stereo unspecified) | 91 | 44 |  |  |  | 26 |  |
| O=C1C2C3C=CC(C4CCC34)C2C(=O)N1CCCCN1CCN(c2cccc(Cl)c2)CC1 (stereo unspecified) | 87 | 40 |  |  |  | 19 |  |
| COc1ccccc1N1CCN(CCCCN2C(=O)C3C4C=CC(C5C=CC54)C3C2=O)CC1.Cl (stereo unspecified) | 100 | 19 | 100 |  |  | 1.3 |  |
| O=C1C2C3CCCC(CC3)C2C(=O)N1CCCCN1CCN(c2cncc(Cl)n2)CC1 (stereo unspecified) | 49 | >40 |  |  |  | 162 |  |
| O=C1C2C3CCC(C4CCC43)C2C(=O)N1CCCCN1CCN(c2cncc(Cl)n2)CC1 (stereo unspecified) |  | >40 |  |  |  | 51 |  |
| Cl.O=C1C2C3C=CC(C4CC34)C2C(=O)N1CCCCc1ccncc1 (stereo unspecified) | 0 | >40 | 0 |  |  |  |  |
| O=C1C2C3C=CC(C4C=CC43)C2C(=O)N1CCCCN1CCN(c2cccc(Cl)c2)CC1 (stereo unspecified) | 3 | >40 |  |  |  | 41 |  |
| O=C1C2C3C=CC(C4CC34)C2C(=O)N1CCCCN1CCN(c2cccc(Cl)c2)CC1 (stereo unspecified) | 100 | 40 |  |  |  | 14 |  |
| Cl.O=C1N(CCCCN2CCN(c3cnccn3)CC2)C(=O)C23C4C=CC(C4)C12C1C=CC3C1 (stereo unspecified) | 14 | 40 |  |  |  | 129 |  |
| O=C1C2C3CS(=O)(=O)CC3C2C(=O)N1CCCCN1CCN(c2nccnc2Cl)CC1 (stereo unspecified) | 0 | 40 | 28 |  |  |  |  |
| Cl.O=C1N(CCCCN2CCN(c3ncccn3)CC2)C(=O)C23C4C=CC(C4)C12C1C=CC3C1 (stereo unspecified) | 53 | 40 |  |  |  |  |  |
| Cl.O=C1C2C3C=CC(C4C=CC43)C2C(=O)N1CCCCN1CCN(c2ncccn2)CC1 (stereo unspecified) | 59 | 13 |  | 1.79 |  |  | 7.6 |
| O=C1C2C3CCC(C4CC43)C2C(=O)N1CCCCN1CCN(c2cncc(Cl)n2)CC1 (stereo unspecified) | 49 | 40 | 72 |  |  |  |  |
| Cl.O=C1C2C3C=CC(C4CCC34)C2C(=O)N1CCCCN1CCN(c2ncccn2)CC1 (stereo unspecified) |  | 47 |  | 2.02 |  | 1.3 |  |
| Cl.O=C1C2C3CCC(C4CCC43)C2C(=O)N1CCCCN1CCN(c2ncccn2)CC1 (stereo unspecified) |  | 40 |  | 2.09 | 53 | 1 |  |
| Cl.O=C1C2C3C=CC(C4C=CC43)C2C(=O)N1CCCCN1CCN(c2ccc(C(F)(F)F)cn2)CC1 (stereo unspecified) | 31 | >40 | 40 |  |  |  |  |
| O=C1C2C3C=CC(CCC3)C2C(=O)N1CCCCN1CCN(c2cncc(Cl)n2)CC1 (stereo unspecified) | 43 | 68 |  |  |  |  |  |
| O=C1C2C3C=CC(C3)C2C(=O)N1CCCCN1CCN(c2cncc(Cl)n2)CC1 (stereo unspecified) | 1 | 40 | 74 |  |  |  |  |
| Cl.O=C1C2C3CCCC(CC3)C2C(=O)N1CCCCN1CCN(c2cccc(C(F)(F)F)c2)CC1 (stereo unspecified) | 97 | >40 |  |  |  | 17 |  |
